Calls of active or inactive are those of the source. No cut-off for these calls is given here.
Assays:
Bacillus anthracis [1] = test: Antibacterial activity against Bacillus anthracis Sterne 34F2 infected in mouse J774A.1 cells assessed as protection against bacteria-induced cytotoxicity using propidium iodide staining after 3 hrs measured every hours for up to 7 hrs; type: functional, organism-based
Bacillus anthracis [2] = test: Inhibition of inosine/L-alanine-induced Bacillus anthracis Sterne 34F2 spore germination pretreated for 15 mins before inosine/L-alanine challenge; type: functional, organism-based
J774.A1 = test: Cytotoxicity against mouse J774A1 cells; type: cell-based
Outline: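 Uninfected J774A.1 macrophages, seeded at 8 × 10^5 cells/ml in serum-free DMEM, were given analogues at various final concentrations. Necrosis was assessed by 20 μM propidium iodide fluorescence at 617 nm, in parallel with the infected wells.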

Bacillus anthracis [3] = test: Activation of Bacillus anthracis Sterne 34F2 spore germination after 1 hr; type: functional, organism-based
[4] = Increase of Bacillus anthracis Sterne 34F2-induced cytotoxicity in mouse J774A.1 cells using propidium iodide staining measured after 5 hrs infection; type: cell-based; conditions: bacillus anthracis str. sterne
[5] = Bacillus anthracis, Sterne 34F2, read-out: IC50
[6] = Bacillus anthracis, Sterne 34F2, J774.A1, read-out: IC50

Row | Structure (SMILES) | IC50 (Bacillus anthracis [1]) | IC50 (Bacillus anthracis [2]; [5]) [µM] | Activity (J774.A1) | IC50 (Bacillus anthracis [2]) | Activity (Bacillus anthracis [3]) | IC50 (Bacillus anthracis [1]; [6]) [µM] | Activity [4]
1 | Nc1ncc2ncn([C@@H]3O[C@H](CO)[C@@H](O)[C@H]3O)c2n1 | Not Active | 380 | Non-toxic | – | – | – | –
2 | Sc1ccncc1 [4-MERCAPTOPYRIDINE] | Not Active | – | Non-toxic | Not Active | inactive | – | –
3 | COc1nc(N)nc2c1ncn2[C@@H]1O[C@H](CO)[C@@H](O)[C@H]1O | Not Active | 350 | Non-toxic | – | – | – | –
4 | OC[C@H]1O[C@@H](n2cnc3c(S)ncnc32)[C@H](O)[C@@H]1O [THIOINOSINE] | – | – | Non-toxic | Not Active | – | 40 | –
5 | CC(C)=CCNc1ncnc2c1ncn2[C@@H]1O[C@H](CO)[C@@H](O)[C@H]1O [RIBOPRINE] | Not Active | 360 | Non-toxic | – | – | – | –
6 | OC[C@H]1O[C@@H](n2cnc3c(Cl)ncnc32)[C@H](O)[C@@H]1O | Not Active | – | Non-toxic | Not Active | – | – | –
7 | Nc1nc2nc[nH]c2c(=S)[nH]1 [THIOGUANINE] | – | – | Non-toxic | Not Active | – | 2 | –
8 | c1ccc(CNc2ncnc3nc[nH]c23)cc1 [6-BENZYLAMINOPURINE] | Not Active | 1550 | Non-toxic | – | – | – | –
9 | CCOC(=O)C1CCCN(c2ncnc3c2ncn3[C@@H]2O[C@H](CO)[C@@H](O)[C@H]2O)C1 (some centres undefined) | Not Active | 700 | Non-toxic | – | – | – | –
10 | CN(C)c1ncnc2c1ncn2[C@@H]1O[C@H](CO)[C@@H](O)[C@H]1O | Not Active | – | Non-toxic | Not Active | – | – | –
11 | Sc1ncnc2nc[nH]c12 [MERCAPTOPURINE ANHYDROUS] | – | – | Non-toxic | Not Active | – | 400 | –
12 | Nc1nc(Cl)c2nc[nH]c2n1 [6-CHLOROGUANINE] | – | – | Non-toxic | Not Active | – | 200 | –
13 | CSc1ncnc2c1ncn2[C@@H]1O[C@H](CO)[C@@H](O)[C@H]1O | Not Active | 320 | Non-toxic | – | – | – | –
14 | C[n+]1cn([C@@H]2O[C@H](CO)[C@@H](O)[C@H]2O)c2nc[nH]c(=O)c21 | Not Active | – | Non-toxic | Not Active | – | – | –
15 | Nc1nc2c(nc(O)n2[C@@H]2O[C@H](CO)[C@@H](O)[C@H]2O)c(=O)[nH]1 [8-HYDROXYGUANOSINE] | Not Active | – | Non-toxic | Not Active | – | – | Toxic
16 | CN(Cc1ccccc1)c1ncnc2c1ncn2[C@@H]1O[C@H](CO)[C@@H](O)[C@H]1O | Not Active | 120 | Non-toxic | – | – | – | Toxic
17 | O=c1cc[nH]c(=S)[nH]1 [THIOURACIL] | Not Active | – | Non-toxic | Not Active | inactive | – | –
18 | OC[C@H]1O[C@@H](n2cnc3c(N4CCCCC4)ncnc32)[C@H](O)[C@@H]1O | Not Active | 1090 | Non-toxic | – | – | – | –
19 | C[C@@H](N)C(=O)O [D-ALANINE] | – | 20 | Non-toxic | – | – | 20 | –
20 | Nc1ncnc2c1ccn2[C@@H]1O[C@H](CO)[C@@H](O)[C@H]1O [TUBERCIDIN] | Not Active | – | Non-toxic | Not Active | – | – | –
21 | Nc1nc2c(ncn2[C@@H]2O[C@H](CO)[C@@H](O)[C@H]2O)c(=O)[nH]1 [GUANOSINE] | Not Active | – | Non-toxic | Not Active | – | – | –
22 | CCCN(CCC)c1ncnc2c1ncn2[C@@H]1O[C@H](CO)[C@@H](O)[C@H]1O | Not Active | 760 | Non-toxic | – | – | – | –

Row | Structure (SMILES) | IC50 (Bacillus anthracis [1]) | IC50 (Bacillus anthracis [2]; [5]) [µM] | Activity (J774.A1) | IC50 (Bacillus anthracis [2]) | Activity (Bacillus anthracis [3]) | IC50 (Bacillus anthracis [1]; [6]) [µM] | Activity [4]
23 | Sc1ccccn1 [2-MERCAPTOPYRIDINE] | Not Active | – | Non-toxic | Not Active | inactive | – | –
24 | Nc1ncnc2c1nc(N)n2[C@@H]1O[C@H](CO)[C@@H](O)[C@H]1O | Not Active | – | Non-toxic | Not Active | inactive | – | –
25 | OC[C@H]1O[C@@H](n2cnc3cncnc32)[C@H](O)[C@@H]1O [NEBULARINE] | Not Active | – | Non-toxic | Not Active | – | – | –
26 | Nc1nc2c(ncn2COC(CO)CO)c(=O)[nH]1 [GANCICLOVIR] | Not Active | – | Non-toxic | Not Active | – | – | –
27 | CNc1ncnc2c1ncn2[C@@H]1O[C@H](CO)[C@@H](O)[C@H]1O | Not Active | 190 | Non-toxic | – | – | – | –
28 | CSc1nc2ccccc2[nH]1 | Not Active | – | Non-toxic | Not Active | – | – | –
29 | OC[C@H]1O[C@@H](n2cnc3c(O)ncnc32)[C@H](O)[C@@H]1O [INOSINE] | – | – | Non-toxic | – | – | – | –
30 | CC(=O)N1CCN(c2ncnc3c2ncn3[C@@H]2O[C@H](CO)[C@@H](O)[C@H]2O)CC1 | Not Active | 50 | Non-toxic | – | – | – | –
31 | Nc1nc(N)c2ncn([C@@H]3O[C@H](CO)[C@@H](O)[C@H]3O)c2n1 | Not Active | 700 | Non-toxic | – | – | – | –
32 | Sc1nc2ccccc2[nH]1 [2-MERCAPTOBENZIMIDAZOLE] | Not Active | – | Non-toxic | Not Active | – | – | –
33 | Nc1nc(=O)[nH]c2c1ncn2[C@@H]1O[C@H](CO)[C@@H](O)[C@H]1O [ISOGUANOSINE] | Not Active | – | Non-toxic | Not Active | – | – | –
34 | Sc1ncccn1 [2-MERCAPTOPYRIMIDINE] | Not Active | – | Non-toxic | Not Active | inactive | – | –
35 | Nc1ncnc2c1ncn2[C@@H]1O[C@H](CO)[C@@H](O)[C@H]1O [ADENOSINE] | Not Active | – | Non-toxic | Not Active | – | – | –
36 | OC[C@H]1O[C@@H](n2cnc3c(SCc4ccccc4)ncnc32)[C@H](O)[C@@H]1O [6-BENZYLTHIOINOSINE] | – | 50 | Non-toxic | – | – | 1040 | –
37 | N#Cc1ncnc2nc[nH]c12 | Not Active | – | Non-toxic | Not Active | – | – | –
38 | Nc1nc(Cl)c2ncn([C@@H]3O[C@H](CO)[C@@H](O)[C@H]3O)c2n1 | – | 890 | Non-toxic | – | – | 190 | –
39 | CCN(CC)c1ncnc2c1ncn2[C@@H]1O[C@H](CO)[C@@H](O)[C@H]1O | Not Active | 310 | Non-toxic | – | – | – | –
40 | O=c1ncnc2n([C@H]3O[C@@H](CO)[C@H](O)[C@@H]3O)[nH]cc1-2 [ALLOPURINOL RIBOSIDE] | – | – | Non-toxic | Not Active | – | 650 | –
41 | Oc1ncnc2[nH]ncc12 [ALLOPURINOL] | Not Active | – | Non-toxic | Not Active | – | – | –
42 | O=C(Nc1ncnc2c1ncn2[C@@H]1O[C@H](CO)[C@@H](O)[C@H]1O)c1ccccc1 | Not Active | 1140 | Non-toxic | – | – | – | Toxic
43 | Nc1cc(S)nc(N)n1 | Not Active | – | Non-toxic | Not Active | inactive | – | –
44 | OC[C@H]1O[C@@H](n2cnc3c(O)nc(O)nc32)[C@H](O)[C@@H]1O [XANTHOSINE] | Not Active | 7190 | Non-toxic | – | – | – | –

Reference: ChEMBL document CHEMBL1687814, “Testing nucleoside analogues as inhibitors of Bacillus anthracis spore germination in vitro and in macrophage cell culture” (Antimicrob Agents Chemother, 2010)
